Test results published in ChEMBL document CHEMBL1143415, “Differential fungicidal activities of amphotericin B and voriconazole against Aspergillus species determined by microbroth methodology” (Antimicrob Agents Chemother, 2007).
Converted amounts (≈) assume the structure as drawn.

Assays:
Aspergillus fumigatus [1] = test: Antifungal activity against Aspergillus fumigatus ATCC MYA-3626 after 24 to 48 hrs by culture-based CFU method; type: functional
How it was run: (§1)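 Done after the 48 h M38-A MIC plates. Clear wells and the 0.5× MIC well were pipetted five times, and 20 μl or 100 μl was subcultured on Sabouraud dextrose agar for 24–48 h at 37°C before CFU counting. MFC = lowest concentration giving no growth for each volume.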

Aspergillus terreus [2] = test: Antifungal activity against Aspergillus terreus isolate after 24 hrs by microbroth colorimetric XTT method; type: functional, organism-based
How it was run: (§2)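 Done after the 48 h M38-A MIC plates. Clear wells and the 0.5× MIC well were aspirated, washed twice with 37°C saline, refilled with fresh RPMI, then incubated 24 h at 37°C. XTT (0.1 mg/ml) with menadione (25 μM), both final, was added for 2 h. A450/630 was read minus background from conidia-free wells. MFC = lowest concentration with absorbance <0.01, a cutoff set by ROC against microscopic growth.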

Aspergillus terreus [3] = test: Antifungal activity against Aspergillus terreus ATCC MYA-3633 after 24 to 48 hrs by culture-based CFU method; type: functional; how it was run: as §1
Aspergillus terreus [4] = test: Antifungal activity against Aspergillus terreus ATCC MYA-3633 after 48 hrs by CLSI M38-A microdilution method; type: functional
How it was run: (§3)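 CLSI M38-A broth microdilution. Conidia came from 5–7 d potato dextrose agar slants at 35°C, suspended in saline with 0.025% Tween 20 and counted by hemacytometer. Final inoculum was 0.5×10^4 to 5×10^4 CFU/ml in RPMI 1640 with MOPS, pH 7.0. Final drug ranges: amphotericin B 0.015–16 mg/liter, voriconazole 0.008–8 mg/liter. Plates ran 48 h at 37°C. MIC = lowest concentration with no visible growth. Duplicate plates; experiments done twice.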

Aspergillus flavus [5] = test: Antifungal activity against Aspergillus flavus isolate after 24 hrs by microbroth colorimetric XTT method; type: functional, organism-based; how it was run: as §2
Aspergillus fumigatus [6] = test: Antifungal activity against Aspergillus fumigatus isolate at 100 CFU infectious rate after 24 hrs by culture-based CFU method; type: functional; how it was run: as §1
Aspergillus flavus [7] = test: Ratio of MFC for Aspergillus flavus isolate to MIC for Aspergillus flavus isolate; type: functional
How it was run: (§4)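 Per-isolate ratio of the XTT-based MFC (24 h post-wash regrowth, absorbance cutoff 0.01) to the 48 h CLSI M38-A MIC, taken as the median of two replicate experiments. A ratio of ≤4 was counted fungicidal and >4 fungistatic.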

Aspergillus terreus [8] = test: Ratio of MFC for Aspergillus terreus isolate to MIC for Aspergillus terreus isolate; type: functional; how it was run: as §4
Aspergillus terreus [9] = test: Antifungal activity against Aspergillus terreus isolate at 20 CFU infectious rate after 24 hrs by culture-based CFU method; type: functional; how it was run: as §1
Aspergillus flavus [10] = test: Antifungal activity against Aspergillus flavus ATCC MYA-3631 after 24 hrs by microbroth colorimetric XTT method; type: functional; how it was run: as §2
Aspergillus terreus [11] = test: Antifungal activity against Aspergillus terreus isolate at 100 CFU infectious rate after 24 hrs by culture-based CFU method; type: functional; how it was run: as §1
Aspergillus flavus [12] = test: Antifungal activity against Aspergillus flavus ATCC MYA-3631 after 24 to 48 hrs by culture-based CFU method; type: functional; how it was run: as §1
Aspergillus flavus [13] = test: Antifungal activity against Aspergillus flavus isolate at 100 CFU infectious rate after 24 hrs by culture-based CFU method; type: functional; how it was run: as §1
Aspergillus terreus [14] = test: Antifungal activity against Aspergillus terreus ATCC MYA-3633 after 24 hrs by microbroth colorimetric XTT method; type: functional; how it was run: as §2
Aspergillus fumigatus [15] = test: Antifungal activity against Aspergillus fumigatus isolate after 8 hrs by microbroth colorimetric XTT method relative to control; type: functional
Aspergillus fumigatus [16] = test: Antifungal activity against Aspergillus fumigatus isolate after 48 hrs by CLSI M38-A microdilution method; type: functional
How it was run: (§5)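 CLSI M38-A broth microdilution in RPMI 1640 (L-glutamine, no bicarbonate, 0.165 M MOPS, pH 7.0). Conidia come from potato dextrose agar slants grown 5 to 7 days at 35°C, suspended in saline with 0.025% Tween 20 and counted by hemacytometer. Final inoculum 0.5 × 10^4 to 5 × 10^4 CFU/ml. Twofold dilutions in flat-bottom plates, 37°C for 48 h. MIC is the lowest concentration with no visible growth. Duplicate plates, two experiments.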

Aspergillus fumigatus [17] = test: Antifungal activity against Aspergillus fumigatus isolate after 24 hrs by microbroth colorimetric XTT method; type: functional, organism-based; how it was run: as §2
Aspergillus flavus [18] = test: Antifungal activity against Aspergillus flavus isolate after 8 hrs by microbroth colorimetric XTT method relative to control; type: functional
Aspergillus flavus [19] = test: Antifungal activity against Aspergillus flavus isolate after 48 hrs by CLSI M38-A microdilution method; type: functional; how it was run: as §3
Aspergillus fumigatus [20] = test: Antifungal activity against Aspergillus fumigatus ATCC MYA-3626 after 48 hrs by CLSI M38-A microdilution method; type: functional; how it was run: as §5
Aspergillus flavus [21] = test: Antifungal activity against Aspergillus flavus ATCC MYA-3631 after 48 hrs by CLSI M38-A microdilution method; type: functional; how it was run: as §3
Aspergillus fumigatus [22] = test: Antifungal activity against Aspergillus fumigatus ATCC MYA-3626 after 24 hrs by microbroth colorimetric XTT method; type: functional; how it was run: as §2
Aspergillus flavus [23] = test: Antifungal activity against Aspergillus flavus isolate at 20 CFU infectious rate after 24 hrs by culture-based CFU method; type: functional; how it was run: as §1
Aspergillus fumigatus [24] = test: Antifungal activity against Aspergillus fumigatus isolate at 20 CFU infectious rate after 24 hrs by culture-based CFU method; type: functional; how it was run: as §1
Aspergillus terreus [25] = test: Antifungal activity against Aspergillus terreus isolate after 8 hrs by microbroth colorimetric XTT method relative to control; type: functional
Aspergillus terreus [26] = test: Antifungal activity against Aspergillus terreus isolate after 48 hrs by CLSI M38-A microdilution method; type: functional; how it was run: as §3
Aspergillus fumigatus [27] = test: Ratio of MFC for Aspergillus fumigatus isolate to MIC for Aspergillus fumigatus isolate; type: functional; how it was run: as §4
Aspergillus flavus [28] = test: Antifungal activity against Aspergillus flavus isolate after 48 hrs by NCCLS M38-A broth microdilution method; type: functional; how it was run: as §3
Aspergillus flavus [29] = test: Antifungal activity against Aspergillus flavus isolate after 6 to 8 hrs by microbroth colorimetric XTT method relative to control; type: functional
Aspergillus fumigatus [30] = test: Antifungal activity against Aspergillus fumigatus isolate after 48 hrs by NCCLS M38-A broth microdilution method; type: functional; how it was run: as §3
Aspergillus fumigatus [31] = test: Antifungal activity against Aspergillus fumigatus isolate after 6 to 8 hrs by microbroth colorimetric XTT method relative to control; type: functional
Aspergillus terreus [32] = test: Antifungal activity against Aspergillus terreus isolate after 6 to 8 hrs by microbroth colorimetric XTT method relative to control; type: functional

C[C@@H]1[C@H](O)[C@@H](C)/C=C/C=C/C=C/C=C/C=C/C=C/C=C/[C@H](O[C@@H]2O[C@H](C)[C@@H](O)[C@H](N)[C@@H]2O)C[C@@H]2O[C@](O)(C[C@@H](O)C[C@@H](O)[C@H](O)CC[C@@H](O)C[C@@H](O)CC(=O)O[C@H]1C)C[C@H](O)[C@H]2C(=O)O [AMPHOTERICIN B]
MFC (Aspergillus fumigatus [1]): 1 µg/mL (≈ 1.08 µM) | EC50 (Aspergillus terreus [2]): 9.55 µg/mL (≈ 10.3 µM) | MFC (Aspergillus terreus [2]): > 16 µg/mL | MFC (Aspergillus terreus [3]): > 2 µg/mL | MIC (Aspergillus terreus [4]): 2 µg/mL (≈ 2.16 µM) | EC50 (Aspergillus flavus [5]): 1.1 µg/mL (≈ 1.19 µM) | MFC (Aspergillus flavus [5]): 2 µg/mL (≈ 2.16 µM) | MFC (Aspergillus fumigatus [6]): 2 µg/mL (≈ 2.16 µM) | MFC/MIC ratio (Aspergillus flavus [7]): 2 | MFC/MIC ratio (Aspergillus terreus [8]): 16 | MFC (Aspergillus terreus [9]): > 16 µg/mL | MFC (Aspergillus flavus [10]): 2 µg/mL (≈ 2.16 µM) | MFC (Aspergillus terreus [11]): > 16 µg/mL | MFC (Aspergillus flavus [12]): 1 µg/mL (≈ 1.08 µM) | MFC (Aspergillus flavus [13]): 2 µg/mL (≈ 2.16 µM) | MFC (Aspergillus terreus [14]): > 16 µg/mL | Activity (Aspergillus fumigatus [15]): 16% | MIC (Aspergillus fumigatus [16]): 1 µg/mL (≈ 1.08 µM) | EC50 (Aspergillus fumigatus [17]): 0.95 µg/mL (≈ 1.03 µM) | MFC (Aspergillus fumigatus [17]): 1 µg/mL (≈ 1.08 µM) | Activity (Aspergillus flavus [18]): 3% | MIC (Aspergillus flavus [19]): 1 µg/mL (≈ 1.08 µM) | MIC (Aspergillus fumigatus [20]): 1 µg/mL (≈ 1.08 µM) | MIC (Aspergillus flavus [21]): 1 µg/mL (≈ 1.08 µM) | MFC (Aspergillus fumigatus [22]): 1 µg/mL (≈ 1.08 µM) | MFC (Aspergillus flavus [23]): 1 µg/mL (≈ 1.08 µM) | MFC (Aspergillus fumigatus [24]): 1 µg/mL (≈ 1.08 µM) | Activity (Aspergillus terreus [25]): 3% | MIC (Aspergillus terreus [26]): 2 µg/mL (≈ 2.16 µM) | MFC/MIC ratio (Aspergillus fumigatus [27]): 2

C[C@@H](c1ncncc1F)[C@](O)(Cn1cncn1)c1ccc(F)cc1F [VORICONAZOLE]
MFC (Aspergillus fumigatus [1]): > 4 µg/mL | EC50 (Aspergillus terreus [2]): 11.7 µg/mL (≈ 33.5 µM) | MFC (Aspergillus terreus [2]): > 8 µg/mL | MFC (Aspergillus terreus [3]): 2 µg/mL (≈ 5.73 µM) | MIC (Aspergillus terreus [4]): 0.5 µg/mL (≈ 1.43 µM) | EC50 (Aspergillus flavus [5]): 1.96 µg/mL (≈ 5.61 µM) | MFC (Aspergillus flavus [5]): 4 µg/mL (≈ 11.5 µM) | MFC90 (Aspergillus flavus [28]): 0.25 µg/mL (≈ 0.716 µM) | MFC (Aspergillus fumigatus [6]): > 8 µg/mL | MFC/MIC ratio (Aspergillus flavus [7]): 4 | MFC/MIC ratio (Aspergillus terreus [8]): 8 | MFC (Aspergillus terreus [9]): 8 µg/mL (≈ 22.9 µM) | MFC (Aspergillus flavus [10]): > 4 µg/mL | Activity (Aspergillus flavus [29]): 16% | MFC (Aspergillus terreus [11]): > 8 µg/mL | MFC (Aspergillus flavus [12]): 0.5 µg/mL (≈ 1.43 µM) | MFC (Aspergillus flavus [13]): 1 µg/mL (≈ 2.86 µM) | MFC (Aspergillus terreus [14]): > 8 µg/mL | MIC (Aspergillus fumigatus [16]): 0.5 µg/mL (≈ 1.43 µM) | EC50 (Aspergillus fumigatus [17]): 2.34 µg/mL (≈ 6.7 µM) | MFC (Aspergillus fumigatus [17]): > 8 µg/mL | MIC (Aspergillus flavus [19]): 0.5 µg/mL (≈ 1.43 µM) | MIC (Aspergillus fumigatus [20]): 1 µg/mL (≈ 2.86 µM) | MFC90 (Aspergillus fumigatus [30]): 0.25 µg/mL (≈ 0.716 µM) | MIC (Aspergillus flavus [21]): 0.5 µg/mL (≈ 1.43 µM) | Activity (Aspergillus fumigatus [31]): 14% | MFC (Aspergillus fumigatus [22]): > 8 µg/mL | MFC (Aspergillus flavus [23]): 0.5 µg/mL (≈ 1.43 µM) | MFC (Aspergillus fumigatus [24]): 2 µg/mL (≈ 5.73 µM) | Activity (Aspergillus terreus [32]): 36% | MIC (Aspergillus terreus [26]): 1 µg/mL (≈ 2.86 µM) | MFC/MIC ratio (Aspergillus fumigatus [27]): > 16
